Assay results as given in ChEMBL document CHEMBL4196006, “Aryl thiosemicarbazones for the treatment of trypanosomatidic infections” (Eur J Med Chem, 2018).
Calls of active or inactive are those of the source. No cut-off for these calls is given here.

Legend:
[1] = test system: Leishmania infantum; assay: Antileishmanial activity against Leishmania infantum amastigote form assessed as parasite growth inhibition at 50 uM after 72 hrs by steady-Glo reagent based assay relative to control; assay type: functional
How it was run: (§1)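 Intramacrophage L. infantum amastigotes in THP-1-derived macrophages, tested at 50 μM or in dose-response. Plates held 72 h at 37 °C, 5% CO2. Medium was replaced by PBS, macrophages lysed, and parasites read by Steady-Glo luminescence. High-content imaging gave host cell number, infection ratio (infected/total cells) and parasites per infected cell. Values are means of at least two independent experiments.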

[2] = test system: Leishmania infantum; assay: Antileishmanial activity against Leishmania infantum amastigote form after 72 hrs by steady-Glo reagent based assay; assay type: functional, organism-based; how it was run: as §1
[3] = test system: Trypanosoma brucei; assay: Potentiation of methotrexate-induced antitrypanosomal activity against Trypanosoma brucei Lister 427 bloodstream form at 10 uM after 72 hrs by resazurin dye-based assay relative to control; assay type: functional
[4] = target: T1, CYP1A2 (Homo sapiens, UniProt P05177); assay: Inhibition of human microsomal CYP1A2 expressed in baculovirus infected BTI-TN-5B1-4 cells at 10 uM incubated for 30 mins by luciferase assay relative to control; assay type: ADME
T1 sequence (P05177 whole entry): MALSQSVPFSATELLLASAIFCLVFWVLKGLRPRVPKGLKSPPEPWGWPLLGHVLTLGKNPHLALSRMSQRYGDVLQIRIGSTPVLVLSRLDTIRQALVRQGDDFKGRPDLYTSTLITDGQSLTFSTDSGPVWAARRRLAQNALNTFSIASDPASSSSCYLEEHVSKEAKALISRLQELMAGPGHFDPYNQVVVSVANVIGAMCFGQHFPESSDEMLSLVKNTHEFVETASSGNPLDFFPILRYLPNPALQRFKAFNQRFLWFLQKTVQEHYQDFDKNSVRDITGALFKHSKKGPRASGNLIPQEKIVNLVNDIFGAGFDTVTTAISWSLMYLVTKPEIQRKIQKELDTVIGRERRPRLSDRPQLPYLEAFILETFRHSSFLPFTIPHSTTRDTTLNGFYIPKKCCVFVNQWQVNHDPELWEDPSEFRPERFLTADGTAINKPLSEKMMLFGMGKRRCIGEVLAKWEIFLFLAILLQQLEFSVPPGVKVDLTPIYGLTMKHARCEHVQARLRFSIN
How it was run: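 CYP1A2, 2C9, 2C19, 2D6 and 3A4 in microsomes from baculovirus-infected insect cells, each with a P450-Glo luminogenic substrate. Inhibition read as loss of light; single-point at 10 μM, triplicate.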

[5] = test system: Trypanosoma brucei; assay: Potentiation of methotrexate-induced antitrypanosomal activity against Trypanosoma brucei Lister 427 bloodstream form at 10 uM after 72 hrs by resazurin dye-based assay; assay type: functional
[6] = Cytotoxicity against human THP1 cells assessed as decrease in viable cells after 72 hrs by MTT assay; assay type: cell-based, THP-1; settings: THP1 cells
How it was run: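 THP-1-derived macrophages exposed to compounds for 72 h, tested at 100 μM or in dose-response; viability read by MTT colorimetric assay.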

[7] = Selectivity index, ratio of CC50 for human THP1 cells to EC50 for Leishmania infantum amastigote form; assay type: toxicity; settings: read-out: Ratio CC50/EC50
How it was run: (§2)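 Selectivity index = CC50 in the human host or cytotoxicity cell line divided by parasite EC50.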

[8] = Selectivity index, ratio of CC50 for human U2OS cells to EC50 for Trypanosoma cruzi amastigote form; assay type: toxicity; settings: read-out: Ratio CC50/EC50; how it was run: as §2
[9] = test system: Trypanosoma brucei; assay: Antitrypanosomal activity against Trypanosoma brucei Lister 427 bloodstream form at 30:1 methotrexate to test compound ratio after 72 hrs by resazurin dye-based assay; assay type: functional, organism-based; settings: Lister 427, 72 h
[10] = Cytotoxicity against human U2OS cells assessed as decrease in viable cells after 72 hrs by cell number count in anti-T. cruzi high content imaging assay; settings: U2OS cells
[11] = test system: Trypanosoma brucei; assay: Antitrypanosomal activity against Trypanosoma brucei Lister 427 bloodstream form at 6:1 methotrexate to test compound ratio after 72 hrs by resazurin dye-based assay; assay type: functional, organism-based; settings: Lister 427, 72 h
[12] = Selectivity ratio of EC50 for Trypanosoma cruzi amastigote form to EC50 for Trypanosoma brucei Lister 427 bloodstream form; assay type: functional

EC50 [2]	inhibition at 0.5 h, 10 µM [4]	EC50 [9]	EC50 [11]	SMILES	inhibition of growth at 50 µM ([1]; read-out: GI)	Activity [3]	PF [5]	CC50 at 72 h [6]	selectivity ratio [7]	selectivity ratio [8]	CC50 at 72 h [10]	growth inhibition (GI) [1]	Ratio EC50 [12]
6.14 µM	26.8%	0.11 µM		NC(=S)N/N=C/c1ccc(OCc2ccc(Cl)c(Cl)c2)cc1	80.5%	99.67%	0.8	82 µM	13	55	72 µM		
	64.7%		0.59 µM	COc1ccc(-c2cccc(/C=N/NC(N)=S)c2)cc1OC		99.67%	0.81					inactive	4
